Screens: PubChem, Broad Institute
The list is not random: actives were taken first. Their share in the collection is about 1.5%.
Cneo AK release: Cryptococcus neoformans cell lysis inducers, primary screen, AK release luminescence, single concentration. 0.2% of 360,000 active. lysis activity, % at 15 µM. C. neoformans lysis, adenylate kinase release luminescence, 4 h; normalised: neutral wells 0, clomiphene wells 100;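 active = mean lysis activity across replicates of at least 80%, whatever share of replicates individually reach that level; inactive = mean lysis activity below 80%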
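Schedule: static 4 h at 37 °C with compound, 1 h detection; system: C. neoformans cells; benchmarks: Clomiphene as positive control; buffer or medium: fresh YPD medium; measure: luminescence rise reflecting yeast cell lysis; measured by: luminescent adenylate kinase detection reagent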
Mot1-301 SUMO: yeast Mot1-301 growth rescue at high temperature, primary screen, SUMOylation pathway inhibitor project, S. cerevisiae, ATP luminescence, 38.5C; S. cerevisiae Mot1-301 growth rescue; percent above DMSO median, 100 means doubled; growth rescue, % at 18.8 µM; 1% of 320,000 active; AID 2716, 2010;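 active = every valid replicate shows activation above 250% relative to neutral control wells; inactive = the rest, any valid replicate at or below 250%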
C2C12 statin: suppressors of statin myotoxicity in C2C12 myotubes, primary screen, cell-based, single point, plate reader; C2C12 myotubes + simvastatin, ATP luminescence, 48 h; scaled: DMSO 0, geranylgeraniol control 100; rescue of ATP level, % at 7.49 µM; 0.78% of 330,000 active; AID 602340, 2012;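 active = mean ATP rescue above about 67%, or every replicate alone reaching that limit, limit read from the data, passing the limit was not always enough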;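 also: myotubes were challenged with 10 µM simvastatin during compound exposure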
Yeast Mot1 SUMO: growth restoration of Mot1-301 yeast on galactose, dose response, SUMO pathway inhibitor project, whole organism, S. cerevisiae, ATP luminescence, cherry-picked samples | shares compounds with Mot1-301 SUMO | S. cerevisiae Mot1-301 galactose growth, 24 h; -100 = growth of slx-deleted rescue strain | growth activity, percent, % at 42 µM | 2,300 tested, under 10 active;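 active = Signal drops as the depositor expects, and the fitted half-maximal dose is no more than ten times the top valid tested dose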;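 also: more negative values mean stronger growth rescue toward the control strain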
Numbers stand for hits.

For Cc1nn(C(C)(C)C)c(OC(=O)c2ccc3c(c2)OCO3)c1S(=O)(=O)c1ccccc1 the results were Cneo AK release inactive, Mot1-301 SUMO active, C2C12 statin inactive and Yeast Mot1 SUMO inactive.
Screening C=C(C)Cn1c(SCC(=O)N/N=C/c2ccccc2OCC(=O)O)nnc1-c1ccc(Br)cc1 returned Cneo AK release inactive, Mot1-301 SUMO 571.7, C2C12 statin inactive and Yeast Mot1 SUMO inactive.
CC1(OC(=O)CCc2ccccc2)C(=O)C=C2C=C(c3ccc(C#N)cc3)N(CC3CC3)C=C2C1=O (configuration not stated) was read as Cneo AK release inactive, Mot1-301 SUMO 589, C2C12 statin inactive and Yeast Mot1 SUMO inactive.
`COc1ccccc1-c1cnc2c(c1)C(=O)N([C@H](C)CO)C[C@@H](C)[C@H](CN(C)Cc1cccnc1)O2` gave Cneo AK release inactive and C2C12 statin inactive.
`Cc1nn(C)cc1CNC(=O)C1CCC(=O)N(Cc2cccc(C(F)(F)F)c2)C1` (configuration not stated) gave Cneo AK release inactive, Mot1-301 SUMO 374.7 and Yeast Mot1 SUMO inactive.
CN(C)C(=O)C[C@@H]1C[C@H]2c3cc(NC(=O)CC4CC4)ccc3O[C@H]2[C@@H](CO)O1 was read as Cneo AK release inactive and C2C12 statin inactive.
`CO[C@H]1CN(C)C(=O)c2cc(NS(C)(=O)=O)ccc2OC[C@H](C)N(Cc2nccs2)C[C@H]1C` gave Cneo AK release inactive and C2C12 statin inactive.
Cc1ccc(CCNC(=O)C2CCCN(c3ncnc4c3nc3n4CCCCC3)C2)cc1 (configuration not stated) was read as Cneo AK release inactive, Mot1-301 SUMO inactive and C2C12 statin inactive.
CCC(=O)Nc1ccc2c(c1)C(=O)N(C)C[C@H](OC)[C@@H](C)CN(C(=O)c1cnccn1)[C@H](C)CO2 was read as Cneo AK release inactive and C2C12 statin inactive.
C[C@@H]1CN([C@@H](C)CO)C(=O)c2cc(-c3cccc(F)c3)cnc2O[C@@H]1CN(C)C was read as Cneo AK release inactive and C2C12 statin inactive.
For O=C(C[C@H]1C[C@@H]2c3cc(NC(=O)NC4CCCC4)ccc3O[C@@H]2[C@H](CO)O1)NCc1ccncc1 the results were Cneo AK release inactive and C2C12 statin inactive.
For CN(C)c1ccc(/C=C(\NC(=O)c2ccccc2)C(=O)NCc2cccnc2)cc1 the results were Cneo AK release inactive, Mot1-301 SUMO inactive and C2C12 statin inactive.
Screening C[C@H](CO)N1C[C@H](C)[C@@H](CN(C)C(=O)Nc2ccc(F)cc2)OCCCC[C@H](C)Oc2ccc(N(C)C)cc2C1=O returned Cneo AK release inactive and C2C12 statin inactive.
For COc1ccc(NC(=O)Cn2c(=O)cnc3ccccc32)cc1S(=O)(=O)N1CCCCC1 the results were Mot1-301 SUMO 427.9, C2C12 statin inactive and Yeast Mot1 SUMO inactive.
Screening COc1ccccc1NC(=S)N(Cc1ccco1)Cc1cc2cccc(C)c2[nH]c1=O returned Cneo AK release inactive, Mot1-301 SUMO 387.4 and Yeast Mot1 SUMO inactive.
Screening CCNc1nc(NCC)nc(SCCOC(=O)Nc2ccccc2)n1 returned Cneo AK release inactive, Mot1-301 SUMO active, C2C12 statin inactive and Yeast Mot1 SUMO inactive.
Screening O=C(C1CCCC1)N1CCCCN2[C@H](CO)[C@@H](c3ccc(C#CC4CC4)cc3)[C@H]2C1 returned Cneo AK release inactive.
`CC(OC(=O)c1cnccn1)C(=O)c1ccccc1` (configuration not stated) gave Mot1-301 SUMO 433.4 and Yeast Mot1 SUMO inactive.
For Cc1nc2ccccc2n(CC(=O)Nc2cc(Cl)cc(Cl)c2)c1=O the results were Mot1-301 SUMO active and Yeast Mot1 SUMO inactive.
`CCN(C(=O)COC(=O)c1c(-c2ccccc2)noc1C)c1c(N)n(Cc2ccccc2)c(=O)[nH]c1=O` gave Cneo AK release inactive, Mot1-301 SUMO 413.4, C2C12 statin inactive and Yeast Mot1 SUMO inactive.
Screening O=C(C1CCN(S(=O)(=O)Cc2ccccc2)CC1)N1CCN(c2ncccn2)CC1 returned Cneo AK release inactive and Mot1-301 SUMO inactive.
Fc1ccc(-c2cc(C(F)(F)F)nc(NCc3cccs3)n2)cc1 was read as Cneo AK release inactive, Mot1-301 SUMO 457.7, C2C12 statin inactive and Yeast Mot1 SUMO inactive.
Screening COc1ccc(S(=O)(=O)Nc2ccc3c(c2)C(=O)N([C@@H](C)CO)C[C@@H](C)[C@@H](CN(C)C(=O)Nc2c(C)noc2C)OCCCC[C@H](C)O3)cc1 returned Cneo AK release inactive and C2C12 statin inactive.
For COc1cccc(S(=O)(=O)N2CC[C@@H]3[C@H](CO)Nc4ccc(C#Cc5ccccc5)cc4[C@@H]32)c1 the results were Cneo AK release inactive and C2C12 statin inactive.
For CCC(=O)N1[C@@H]2c3cccc(=O)n3C[C@@H]2[C@@H](CO)[C@@H]1C(=O)NCc1ccc(F)cc1 the results were Cneo AK release inactive and C2C12 statin inactive.
Screening COc1ccccc1NC(=S)N(Cc1ccco1)Cc1cc2cc(C)c(C)cc2[nH]c1=O returned Cneo AK release inactive and Mot1-301 SUMO inactive.
CCc1c(C)[nH]c2ccc(C)cc2c1=O was read as Cneo AK release inactive, Mot1-301 SUMO inactive and C2C12 statin inactive.
Screening COc1cc2c(cc1OC)C(c1ccccc1C)CC(=O)N2 (configuration not stated) returned Cneo AK release inactive, Mot1-301 SUMO 732.1, C2C12 statin inactive and Yeast Mot1 SUMO inactive.
O=C(CNC(=O)c1ccccc1)N/N=C/c1ccc([N+](=O)[O-])s1 was read as Mot1-301 SUMO inactive.
For CCC(OCC(O)CN1CCCCC1)c1ccccc1 (configuration not stated) the results were Cneo AK release inactive, Mot1-301 SUMO inactive and C2C12 statin inactive.
Screening COc1ccc(-c2[nH]ncc2CN(C)CCN2CCOCC2)cc1F returned Mot1-301 SUMO inactive.
CCCNC(=O)[C@@H]1[C@@H](CO)[C@@H]2Cn3c(ccc(C4=CCCCC4)c3=O)[C@H]1N2Cc1cocn1 was read as Cneo AK release inactive and C2C12 statin inactive.
Screening COc1ccc(C(=O)O/N=C(\N)c2ccccc2)cc1OC returned Cneo AK release inactive, Mot1-301 SUMO 379.8, C2C12 statin inactive and Yeast Mot1 SUMO inactive.
Screening Cc1noc(C)c1NC(=O)NCC[C@H]1CC[C@@H](NC(=O)Nc2cccc(F)c2)[C@H](CO)O1 returned Cneo AK release inactive and C2C12 statin inactive.
`C[C@@H]1CN([C@@H](C)CO)C(=O)c2cc(NC(=O)C3CCCCC3)ccc2O[C@H]1CN(C)C(=O)NC1CCCCC1` gave Cneo AK release inactive and C2C12 statin inactive.
Screening COc1ccc(NC(=O)Nc2ccc3c(c2)C(=O)N([C@@H](C)CO)C[C@@H](C)[C@H](CN(C)C(=O)C2CCCCC2)OCCCC[C@H](C)O3)cc1 returned Cneo AK release inactive and C2C12 statin inconclusive.
`C[C@@H]1CCCCO[C@H](CN(C)S(C)(=O)=O)[C@H](C)CN([C@@H](C)CO)C(=O)c2cc(NC(=O)CCC(F)(F)F)ccc2O1` gave C2C12 statin inactive.
COc1ccc(-c2nc(Cn3c(SCc4cccc(F)c4)nc4ccncc43)c(C)o2)cc1OC was read as Cneo AK release inactive, Mot1-301 SUMO inactive and C2C12 statin inactive.
Screening COc1ccc(NC(=O)N(C)C[C@@H]2Oc3ccc(NS(=O)(=O)c4ccc(C)cc4)cc3CC(=O)N([C@@H](C)CO)C[C@@H]2C)cc1 returned C2C12 statin inactive.
Cc1cc(C)n(C(=O)c2cccc(S(=O)(=O)N3CCCCC3)c2)n1 was read as Mot1-301 SUMO inactive and C2C12 statin inactive.
